Source: PubChem BioAssay
HIF act – HIF pathway transcriptional activation; activation, % at 7.5 µM (by protocol); U2OS HRE-luciferase reporter, luminescence; normalized: DMSO 0%, desferrioxamine 100%; hit rate 0.32% among 300,000;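 active = mean activation of at least 10% of the iron chelator positive control signal, with at least half of replicates also reaching 10%; inconclusive = mean and replicate majority disagree about reaching 10%; inactive = mean and most replicates under 10%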
HCV NS3 hel inh – inhibitors of Hepatitis C virus NS3 helicase; AID 1800; hit rate 0.56% among 290,000; NS3 helicase DNA unwinding, Cy5 molecular beacon fluorescence; inhibition, % at 10.9 µM;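 active = inhibition above the mean of all tested compounds plus 3 SD, set per campaign, cut at about 35% in these data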
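test system = hepatitis C virus NS3 helicase domain fragment enzyme | reagent = annealed dual-labelled DNA beacon duplex, ATP-started | times = 1 h at 25 °C | detection = Cy5 fluorescence, 0 and 60 min reads | read-out basis = percent inhibition from t60/t0 fluorescence ratio | control set = DMSO and thioflavine S | replication = one well per compound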
PP1 counter – counter-screen for PP5 inhibitors: inhibitors of human PP1-alpha; AID 2235; purified PP1alpha, OMFP fluorescence; hit rate 0.9% among 320,000; inhibition, % at 6.7 µM;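 active = inhibition above the mean inhibition of all tested compounds plus 3 SD, computed separately for each screening campaign, cut at about 15% in these data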
PP5 primary – blocks human protein phosphatase 5 activity; hit rate 0.18% among 320,000; AID 1987; P53041; inhibition, % at 6.7 µM; purified PP5c, OMFP substrate fluorescence;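 active = inhibition above the campaign's mean inhibition across all tested compounds plus 3 SD, cut at about 9.5% in these data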
Target sequence (P53041 whole entry, looked up): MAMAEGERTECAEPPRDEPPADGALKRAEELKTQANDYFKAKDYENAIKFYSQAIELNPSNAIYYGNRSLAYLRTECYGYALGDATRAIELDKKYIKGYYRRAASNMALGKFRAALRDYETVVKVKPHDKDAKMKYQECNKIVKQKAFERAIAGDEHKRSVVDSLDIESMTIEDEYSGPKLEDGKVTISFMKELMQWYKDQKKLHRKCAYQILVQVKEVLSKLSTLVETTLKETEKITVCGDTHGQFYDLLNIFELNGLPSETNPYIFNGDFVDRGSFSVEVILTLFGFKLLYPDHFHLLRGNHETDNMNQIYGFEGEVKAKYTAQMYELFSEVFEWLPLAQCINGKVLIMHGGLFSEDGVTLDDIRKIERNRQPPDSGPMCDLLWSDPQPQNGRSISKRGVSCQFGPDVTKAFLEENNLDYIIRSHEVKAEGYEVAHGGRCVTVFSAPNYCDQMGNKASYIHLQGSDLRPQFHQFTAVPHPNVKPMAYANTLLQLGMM
FID counter – counter-screen for HCV NS3 helicase inhibitors: DNA intercalator displacement; DNA fluorescent intercalator displacement, fluorescence; inhibition, % at 7.9 µM; hit rate 0.17% among 290,000; in the data active = inhibition above about 37%;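 note: higher means more ethidium bromide displaced from hairpin DNA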
PP1 inh confirm – confirmation of human PP1 phosphatase inhibitors. purified PP1alpha, OMFP substrate fluorescence. hit rate 52% among 1,900. shares compounds with PP1 counter. inhibition, % at 6.7 µM;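 active = mean PP1 inhibition above a set limit taken from the earlier primary screen, cut at about 15% in these data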
PP5 counter – PP5 phosphatase inhibition, counter-screen for PP1 inhibitors; shares compounds with PP1 counter; purified PP5c, OMFP fluorescence; inhibition, % at 6.7 µM; hit rate 4% among 1,900;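 active = mean PP5 inhibition over triplicate wells above about 9.5% taken from the earlier PP1 screen, limit read from the data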
Each line names hits and unclear results; the compound was inactive in the other large screens (follow-up assays come after a bar, where shown). In the library only some 1.9% were active in any assay of this set; here they are far more common.

CC1(C)CC(=O)c2c(O)cc(OCC(=O)N3CCN(c4ccccc4)CC3)cc2O1	PP1 counter 20 | PP1 inh confirm inactive | PP5 counter inactive
CCCCCCN(C(=O)CCCCCN1C(=O)NC(c2cccc([N+](=O)[O-])c2)C(C(=O)OCc2ccccc2)=C1C)C(C(=O)NCCCC)c1ccc(OCC(=O)OC)c(C(=O)OC)c1 (stereo not given)	PP1 counter 36 (no result: HCV NS3 hel inh, FID counter) | PP1 inh confirm 37 | PP5 counter inactive
O=C(O)COc1ccccc1/C=N/Nc1ccc(S(=O)(=O)Nc2ccc(Cl)cc2)cc1[N+](=O)[O-]	PP1 counter 19 | PP1 inh confirm inactive | PP5 counter inactive
Cc1ccc2nc(N3C(=O)C(O)=C(C(=O)c4ccco4)C3c3cccs3)sc2c1 (stereo not given)	PP1 counter 28 | PP1 inh confirm 28 | PP5 counter inactive
COc1ccc(C2=CC3=CC(=O)C(C)(O)C(=O)C3=CO2)cc1 (stereo not given)	PP1 counter 18 (no result: HCV NS3 hel inh, FID counter) | PP1 inh confirm inactive | PP5 counter inactive
COc1ccc(/C=C2\SC(=S)NC2=O)cc1OS(=O)(=O)c1ccc(NC(C)=O)cc1	none (no result: PP1 counter, PP5 primary)
Cc1cc(-c2cn3ccccc3n2)c(C)n1-c1ccccc1	none
COc1cc([N+](=O)[O-])cc(/C=N/NC(=O)C(O)(c2ccccc2)c2ccccc2)c1O	PP1 counter 20 | PP1 inh confirm inactive | PP5 counter inactive
O=C(CSc1nnnn1-c1ccccc1)Nc1ccc(N2CCOCC2)c(Cl)c1	none
Cn1ccnc1C(=O)c1ccc(S(=O)(=O)N2CCCC2)cc1	none
CSc1ccc(/C=N/n2c(Cc3ccc(Br)cc3)n[nH]c2=S)cc1	none
O=C(c1ccco1)N1CCN(c2ncnc3c2nnn3Cc2ccccc2Cl)CC1	PP1 counter 40.9 | PP1 inh confirm 43.7 | PP5 counter inactive
Cc1cccc(C)c1NC(=S)N(CCCN1CCCCC1)Cc1ccco1	none
Cc1cc(C(=O)COc2cccnc2[N+](=O)[O-])c(C)n1Cc1cccs1	PP1 counter 18.2, PP5 primary 9.9 | PP1 inh confirm inactive | PP5 counter inactive
CCOc1ccccc1CNS(=O)(=O)c1cnc[nH]1	none
Cc1cc(C)c2nc(N3C(=O)C(O)=C(C(=O)c4ccco4)C3c3ccco3)sc2c1 (stereo not given)	PP1 counter 32 | PP1 inh confirm 31 | PP5 counter inactive
C#CCNc1nc(C)nc2c1nnn2Cc1ccccc1F	none
C/C(=N\NC(=O)COc1ccc(C)cc1C(C)C)c1ccc(-n2ccnc2)cc1	PP1 counter 17.8 | PP1 inh confirm 17.5 | PP5 counter inactive
CC[C@@]12C(=O)N(c3cccc(Cl)c3)C(=O)N1[C@H](c1ccc(Br)cc1)[C@@H]1C(=O)N(C(C)(C)C)C(=O)[C@@H]12	none (no result: HCV NS3 hel inh, FID counter)
CCCCCCc1cc2cc(-c3nnc(-c4ccccc4OC)o3)c(=O)oc2cc1O	PP1 counter 20 | PP1 inh confirm inactive | PP5 counter inactive
N=C1C(c2nc3ccccc3s2)=C(O)CN1NC(=O)c1ccccc1[N+](=O)[O-]	PP1 counter 21.4 | PP1 inh confirm 25.3 | PP5 counter inactive
O=C(CSc1nc2ccccc2c(=O)n1Cc1ccccc1)Nc1ccc(Br)cc1C(=O)O	PP1 counter 20 | PP1 inh confirm 15 | PP5 counter inactive
O=C(Nc1nc(-c2ccccn2)cs1)c1cccc(-n2cnnn2)c1	HIF act 20, PP1 counter 27 | PP1 inh confirm 21 | PP5 counter inactive
O=C(N/N=C/c1c(O)n(-c2ccccc2Cl)c(=O)c2ccccc12)C1COc2ccccc2O1 (stereo not given)	PP1 counter 19 | PP1 inh confirm 23 | PP5 counter inactive
O=C(CCS(=O)(=O)c1ccc(F)cc1)Nc1nc(-c2ccccn2)cs1	PP1 counter 21.3 | PP1 inh confirm 44.0 | PP5 counter inactive
COc1ccc2c(c1)CCc1c(C(=O)Nc3c(C)nn(Cc4ccccc4)c3C)noc1-2	none
CCOC(=O)c1ccc(NS(=O)(=O)c2ccc(Cl)nc2)cc1	none | PP1 inh confirm inactive | PP5 counter inactive
Cc1cccc2cc(CN(Cc3cccs3)C(=S)NCC3CCCO3)c(=O)[nH]c12 (stereo not given)	none
CN(C)CCOc1ccc(/C(=C(/CCCl)c2ccccc2)c2ccccc2)cc1	PP1 counter 21.1 (no result: HCV NS3 hel inh, FID counter) | PP1 inh confirm inactive | PP5 counter inactive
Cc1cc(C)n2nc(/C(C#N)=C/c3ccccn3)c(C#N)c2n1	none
CC1CCCC(C)N1C(=O)COC(=O)CSc1ccc(C(N)=O)cc1[N+](=O)[O-] (stereo not given)	none (no result: HCV NS3 hel inh, FID counter)
Cc1cccc(C(=O)Nc2c(C(=O)N(C)C)cnn2-c2ccccc2)c1	none
O=C(CC1CC2CCC1C2)Nc1nc(-c2ccccn2)cs1 (stereo not given)	PP1 counter 39.7 | PP1 inh confirm 40.8 | PP5 counter inactive
N#C/C(=C/c1cn(-c2ccccc2)nc1-c1cccc(S(=O)(=O)N2CCOCC2)c1)C(=O)NCc1ccco1	none
N#CC1=C(N)SC(C(=O)c2ccccc2)C1c1cccs1 (stereo not given)	none
Cc1ccc2c(c1)C(=O)C(=O)N2CCCOc1ccccc1	none
Cc1ccccc1C(C(=O)NC1CCCCC1)N(C(=O)CNC(=O)c1ccco1)c1cccnc1 (stereo not given)	none
CCOC(=O)CC1(NC(=O)C2CCC(=O)N(CCc3ccccc3)C2)CCCCC1 (stereo not given)	PP1 counter 20.2 | PP1 inh confirm inactive | PP5 counter inactive
CCOc1ccc(OCCOC(=O)CN2C(=O)NC3(CCCC3)C2=O)cc1	none (no result: HCV NS3 hel inh, FID counter)
COc1ccc(/C=C/C(=O)Nc2cc(C(F)(F)F)ccc2Cl)cc1OC	none
Cc1cnc(NC(=O)CSc2nnc3ncccn23)s1	PP1 counter 22 | PP1 inh confirm inactive | PP5 counter inactive
O=c1nc2n(c3ccc(Br)cc13)CCS2	none
Cc1ccc(S(=O)(=O)Nc2ccc(O)c(Sc3ncn[nH]3)c2)cc1	none
COc1ccc(S(=O)(=O)Nc2ccccc2C(=O)N2CCOCC2)cc1Br	none (no result: PP1 counter, PP5 primary)
NS(=O)(=O)c1ccc(N=Nc2ccc(O)c3ncccc23)cc1	PP1 counter 51 | PP1 inh confirm 37 | PP5 counter inactive
CC(C)(C)NC(=O)C(c1cccs1)N(C(=O)c1csnn1)c1cccc(F)c1 (stereo not given)	none
Cc1nn(CC(=O)N2c3ccccc3NC(=O)C2(C)C)c(C)c1[N+](=O)[O-]	none
